Laboratory results from ChEMBL document CHEMBL5335802, “Lead Optimization of the 5-Phenylpyrazolopyrimidinone NPD-2975 toward Compounds with Improved Antitrypanosomal Efficacy” (J Med Chem, 2024).
Values belong to the compound of their own block, whether it stands above or below them. Activity calls are given as the source filed them. The calls are words filed in the database; no cut-off is given here.

Experiments:
[1] = Cytotoxicity against human MRC5 cells incubated for 3 days by resazurin reagent fluorimetric analysis; type: toxicity, cell-based
Plasmodium falciparum = assay: Antiplasmodial activity against Plasmodium falciparum assessed as inhibition of parasite growth incubated for 72 hrs by resazurin reagent fluorimetric analysis; type: functional, organism-based
[2] = Toxicity in mouse infected with Trypanosoma brucei Squib 427 trypomastigotes assessed as animal death at 10 mg/kg,po bid administrated for 5 consecutive days measured after 60 days; type: organism-based; details: in vivo, 1440 h, time 60 day
[3] = Cytotoxicity against mouse Peritoneal macrophage cell incubated for 3 days by resazurin reagent fluorimetric analysis; type: toxicity, cell-based; details: peritoneal macrophages
[4] = Metabolic stability in mouse liver microsomes assessed as parent compound remaining in phase-II metabolism measured after 1 hr; type: ADME, Microsome; details: read-out: Stability
[5] = Metabolic stability in human liver microsomes assessed as drug metabolism in phase-I stage; type: ADME, Microsome
[6] = Metabolic stability in human liver microsomes assessed as parent compound remaining in phase-II metabolism measured after 1 hr; type: ADME, Microsome; details: read-out: Stability
Trypanosoma brucei [7] = assay: Antitrypanosomal activity against Trypanosoma brucei assessed as inhibition of parasite growth incubated for 72 hrs by resazurin reagent fluorimetric analysis; type: functional, organism-based
Trypanosoma brucei [8] = assay: Antitrypanosomal activity against Trypanosoma brucei Squib 427 trypomastigotes infected in mouse model assessed as reduction in parasite growth in spleen at 25 mg/kg,po bid administrated for 5 consecutive days by SL-RNA qPCR assay; type: functional, organism-based
Summary of the method: (§1)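 Surviving mice from the acute infection model (PO b.i.d., 5 days, PEG400) tested by SL-RNA qPCR. Peripheral blood erythrocyte-lysed before RNA extraction. Mice sedated with ketamine/xylazine and perfused; fat, brain and spleen pieces held in RNAlater overnight at 4 °C. Activation 10 min 45 °C, 10 min 95 °C; 40 cycles 95/50/60 °C, 15 s each; melting curve. Eef2 qPCR confirmed RNA extraction.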

[9] = Toxicity in mouse infected with Trypanosoma brucei Squib 427 trypomastigotes assessed as animal death at 50 mg/kg,po bid administrated for 5 consecutive days measured after 60 days; type: organism-based; details: in vivo, 1440 h, time 60 day
Summary of the method: (§2)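 Female Swiss mice (15-20 g), groups of three, infected IP with 10⁴ T. brucei Squib 427 trypomastigotes. Compound given PO b.i.d. for 5 days in PEG400 (formulated at 12.5 and 6.25 mg/mL, up to 100 μL/25 g body weight). First dose 30 min before infection. PEG400 vehicle control group included. Animals observed for clinical or adverse effects and survival; tail-vein parasitemia checked microscopically until 63 dpi.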

Trypanosoma brucei [10] = assay: Antitrypanosomal activity against Trypanosoma brucei Squib 427 trypomastigotes infected in mouse model assessed as reduction in parasite growth in brain at 50 mg/kg,po bid administrated for 5 consecutive days by SL-RNA qPCR assay; type: functional, organism-based; summary of the method: as §1
[11] = Toxicity in mouse infected with Trypanosoma brucei Squib 427 trypomastigotes assessed as animal death at 25 mg/kg,po bid administrated for 5 consecutive days; type: organism-based; details: in vivo; summary of the method: as §2
Trypanosoma brucei [12] = assay: Antitrypanosomal activity against Trypanosoma brucei Squib 427 trypomastigotes infected in mouse model assessed as reduction in parasite growth in fat at 25 mg/kg,po bid administrated for 5 consecutive days by SL-RNA qPCR assay; type: functional, organism-based; summary of the method: as §1
Trypanosoma brucei [13] = assay: Antitrypanosomal activity against Trypanosoma brucei Squib 427 trypomastigotes infected in mouse model assessed as reduction in parasite growth in fat at 50 mg/kg,po bid administrated for 5 consecutive days by SL-RNA qPCR assay; type: functional, organism-based; summary of the method: as §1
Trypanosoma brucei [14] = assay: Antitrypanosomal activity against Trypanosoma brucei Squib 427 trypomastigotes infected in mouse model assessed as reduction in parasite growth in brain at 25 mg/kg,po bid administrated for 5 consecutive days by SL-RNA qPCR assay; type: functional, organism-based; summary of the method: as §1
Trypanosoma brucei [15] = assay: Antitrypanosomal activity against Trypanosoma brucei Squib 427 trypomastigotes infected in mouse model assessed as reduction in parasite growth in blood at 25 mg/kg,po bid administrated for 5 consecutive days by SL-RNA qPCR assay; type: functional, organism-based; summary of the method: as §1
Trypanosoma brucei [16] = assay: Antitrypanosomal activity against Trypanosoma brucei Squib 427 trypomastigotes infected in mouse model assessed as reduction in parasitemia at 50 mg/kg,po bid administrated for 5 consecutive days by microscopic analysis; type: functional, organism-based
Summary of the method: (§3)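 Female Swiss mice (15-20 g), three per group, infected IP with 10^4 T. brucei Squib 427 trypomastigotes. Dosing PO b.i.d. for 5 days in PEG400; first dose 30 min before infection. Vehicle and suramin (10 mg/kg IP s.i.d., 5 days) controls. Parasitemia counted microscopically in tail-vein blood drops at several time points up to 63 dpi. Clinical or adverse effects observed.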

Trypanosoma brucei [17] = assay: Antitrypanosomal activity against Trypanosoma brucei Squib 427 trypomastigotes infected in mouse model assessed as reduction in parasitemia at 25 mg/kg,po bid administrated for 5 consecutive days; type: functional, organism-based; summary of the method: as §3
Trypanosoma brucei [18] = assay: Antitrypanosomal activity against Trypanosoma brucei Squib 427 trypomastigotes infected in mouse model assessed as reduction in parasite growth in spleen at 50 mg/kg,po bid administrated for 5 consecutive days by SL-RNA qPCR assay; type: functional, organism-based; summary of the method: as §1
Trypanosoma brucei [19] = assay: Antitrypanosomal activity against Trypanosoma brucei Squib 427 trypomastigotes infected in mouse model assessed as reduction in parasite growth in blood at 50 mg/kg,po bid administrated for 5 consecutive days by SL-RNA qPCR assay; type: functional, organism-based; summary of the method: as §1

SMILES: CCCn1nc(C(C)C)c2nc(-c3ccc(F)cc3)[nH]c(=O)c21
- IC50 at 3 days [1]: > 63.1 µM

SMILES: CC(C)c1n[nH]c2c(=O)[nH]c(Cc3ccccc3)nc12
- IC50 (Plasmodium falciparum): 1.26 µM

SMILES: Cc1ccc(C(=O)Nc2ccc(S(=O)(=O)O)c3cc(S(=O)(=O)O)cc(S(=O)(=O)O)c23)cc1NC(=O)c1cccc(NC(=O)Nc2cccc(C(=O)Nc3cc(C(=O)Nc4ccc(S(=O)(=O)O)c5cc(S(=O)(=O)O)cc(S(=O)(=O)O)c45)ccc3C)c2)c1 [SURAMIN]
- Activity [2]: Non-Toxic

- remaining at 1 h [4]: 69%
- Stability [5]: Stable
- remaining at 1 h [6]: 69%
SMILES: O=c1[nH]c(-c2ccc(F)cc2)nc2c(C3CCCC3)n[nH]c12
- IC50 at 3 days [3]: > 63.1 µM
- IC50 at 3 days [1]: > 63.1 µM

SMILES: CC(C)c1c2nc(-c3ccc(F)cc3)[nH]c(=O)c2nn1C
- IC50 at 3 days [1]: > 63.1 µM

SMILES: Cc1n[nH]c2c(=O)[nH]c(-c3ccc(F)cc3)nc12
- IC50 at 3 days [1]: > 63.1 µM

SMILES: CCc1n[nH]c2c(=O)[nH]c(-c3ccc(F)cc3)nc12
- IC50 at 3 days [1]: > 63.1 µM

- IC50 (Trypanosoma brucei [7]; read-out: pIC50 (converted)): 0.0794 µM
SMILES: CC(C)c1nn(C)c2c(=O)[nH]c(-c3ccc(F)cc3)nc12
- IC50 at 3 days [1]: > 63.1 µM

- IC50 (Trypanosoma brucei [7]; read-out: pIC50 (converted)): 0.0501 µM
SMILES: O=c1[nH]c(-c2ccc(F)cc2)nc2c(-c3ccccc3)n[nH]c12
- IC50 at 3 days [1]: > 63.1 µM

SMILES: CCn1nc(C(C)C)c2nc(-c3ccc(F)cc3)[nH]c(=O)c21
- IC50 at 3 days [1]: > 63.1 µM

- IC50 (Trypanosoma brucei [7]; read-out: pIC50 (converted)): 0.0398 µM
SMILES: O=c1[nH]c(-c2ccc(F)cc2)nc2c(C3CCCCC3)n[nH]c12
- IC50 at 3 days [1]: > 63.1 µM

SMILES: COCCn1nc(C(C)C)c2nc(-c3ccc(F)cc3)[nH]c(=O)c21
- IC50 at 3 days [1]: > 63.1 µM

SMILES: CC(C)(C)c1n[nH]c2c(=O)[nH]c(-c3ccc(F)cc3)nc12
- Activity (Trypanosoma brucei [8]): Active
- Activity [9]: Non-Toxic
- Activity (Trypanosoma brucei [10]): Active
- Activity [11]: Non-Toxic
- Activity (Trypanosoma brucei [12]): Active
- Activity (Trypanosoma brucei [13]): Active
- IC50 at 3 days [3]: > 63.1 µM
- remaining at 1 h [4]: 69%
- Stability [5]: Stable
- Activity (Trypanosoma brucei [14]): Active
- remaining at 1 h [6]: 69%
- IC50 at 3 days [1]: > 63.1 µM
- Activity (Trypanosoma brucei [15]): Active
- Activity (Trypanosoma brucei [16]): Active
- Activity (Trypanosoma brucei [17]): Active
- Activity (Trypanosoma brucei [18]): Active
- Activity (Trypanosoma brucei [19]): Active

- IC50 (Trypanosoma brucei [7]; read-out: IC50): 3.2 µM
- IC50 (Trypanosoma brucei [7]; read-out: pIC50 (converted)): 3.16 µM
SMILES: COc1ccc(CCn2nc(C(C)C)c3nc(-c4ccc(F)cc4)[nH]c(=O)c32)cc1
- IC50 at 3 days [1]: > 63.1 µM

SMILES: CC(C)c1nn(CCO)c2c(=O)[nH]c(-c3ccc(F)cc3)nc12
- IC50 at 3 days [1]: > 63.1 µM

- remaining at 1 h [4]: 69%
- Stability [5]: Stable
- remaining at 1 h [6]: 69%
SMILES: CC(C)c1n[nH]c2c(=O)[nH]c(-c3ccc(F)cc3)nc12

SMILES: CC(C)c1nn(CCC(N)=O)c2c(=O)[nH]c(-c3ccc(F)cc3)nc12
- IC50 at 3 days [1]: > 63.1 µM

SMILES: O=c1[nH]c(-c2ccc(F)cc2)nc2cn[nH]c12
- IC50 at 3 days [1]: > 63.1 µM

SMILES: CC(C)c1[nH]nc2c(=O)n(C)c(-c3ccc(F)cc3)nc12
- IC50 at 3 days [1]: > 63.1 µM

SMILES: CC(C)c1nn(C(C)C)c2c(=O)[nH]c(-c3ccc(F)cc3)nc12
- IC50 at 3 days [1]: > 63.1 µM
